Assay results taken from ChEMBL document CHEMBL1135529, “New inhibitors of bacterial protein synthesis from a combinatorial library of macrocycles” (J Med Chem, 2002).
≈ marks a conversion by molar mass, not a printed value.

Experiments:
Assay type in all cases: functional
[1] = tested on: Escherichia coli; assay: In vitro minimum inhibition concentration against Escherichia coli Ram195, pump mutant.
In short: (§1)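 Broth microdilution in duplicate. Overnight culture added to compound in 2.5% DMSO in water; final inoculum about 10²–10³ CFU/well. Growth relative to no-compound control read as A595 after 20–24 h at 37 °C. MIC reported as a range: complete inhibition at the upper concentration, viable cells at the lower. Top concentration 100 μM.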

[2] = tested on: Escherichia coli; assay: In vitro minimum inhibition concentration against Escherichia coli D21f2, LPS mutant; Range is from 12-25.; in short: as §1
[3] = tested on: Escherichia coli; assay: In vitro minimum inhibition concentration against Escherichia coli K-12, wild type.; in short: as §1
[4] = In vitro inhibition of translation in luciferase SP6 control plasmid
In short: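 Luciferase mRNA transcribed from SP6 plasmid with SP6 RNA polymerase, then translated in E. coli S30 extract for linear templates with S30 premix and complete amino acid mix (1 mM each, 10× stock). 90 min at 37 °C; functional luciferase detected by luminescence. IC50 = concentration reducing luciferase activity to 50% of control.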

[5] = tested on: Escherichia coli; assay: Inhibition of cell free transcription/translation by Escherichia coli s30 bacterial extract.
In short: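 Coupled transcription/translation in E. coli S30 extract with pBest Luc plasmid (0.125 μg/μL stock), S30 premix and complete amino acid mix (1 mM each, 10× stock). 35 min at 37 °C, then luciferase read by luminescence. IC50 = concentration reducing luciferase activity to 50% of control; compounds HPLC-purified before IC50 determination.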

[6] = tested on: Escherichia coli; assay: In vitro minimum inhibition concentration against Escherichia coli KZM120, pump mutant.; in short: as §1
[7] = tested on: Escherichia coli; assay: In vitro minimum inhibition concentration against Escherichia coli D21f2, LPS mutant; Range is from 25-50.; in short: as §1
[8] = tested on: Escherichia coli; assay: In vitro minimum inhibition concentration against Escherichia coli K-12, wild type; Range is from 50-100.; in short: as §1
[9] = tested on: Escherichia coli; assay: In vitro minimum inhibition concentration against Escherichia coli KZM120, pump mutant; Range is from 50-100.; in short: as §1
[10] = tested on: Escherichia coli; assay: In vitro minimum inhibition concentration against Escherichia coli Ram195, pump mutant; Range is from 50-100.; in short: as §1
[11] = tested on: Escherichia coli; assay: In vitro minimum inhibition concentration against Escherichia coli D21f2, LPS mutant; Range is from 25-50; in short: as §1

**Q.** Which MIC [1] does the source give for NCCCC[C@H]1COc2ccc(NC(=O)c3ccc4nc(O)c(O)nc4c3)cc2C(=O)NC[C@@H](N)C(=O)N[C@@H](Cc2ccccc2)C(=O)N1 here?
**A.** > 100 µM

**Q.** What about the MIC [2] of the same compound?
**A.** 25 µM (≈ 16.8 µg/mL)

**Q.** What about the MIC [3] of the same compound?
**A.** > 100 µM

**Q.** And the IC50 [4]?
**A.** 50 µM

**Q.** What about the IC50 [5] of the same compound?
**A.** 40 µM

**Q.** What about the MIC [6] of the same compound?
**A.** > 100 µM

**Q.** Which results are given for NC[C@H]1O[C@H](O[C@H]2[C@H](O)[C@@H](O[C@H]3O[C@H](CO)[C@@H](O)[C@H](N)[C@H]3O)[C@H](N)C[C@@H]2N)[C@H](O)[C@@H](O)[C@@H]1O [KANAMYCIN]?
**A.** IC50 [4]: 0.08 µM; IC50 [5]: 0.04 µM

**Q.** Which IC50 [5] does the source give for Cc1cc2nc(O)c(O)nc2cc1S(=O)(=O)Nc1ccc2c(c1)C(=O)NC[C@@H](N)C(=O)N[C@@H](Cc1ccc(N)cc1)C(=O)N[C@@H](CCCN=C(N)N)CO2 here?
**A.** 2 µM

**Q.** For NC(N)=NCCC[C@H]1COc2ccc(NC(=O)CCCNC(=O)c3ccc4nc(O)c(O)nc4c3)cc2C(=O)NC[C@@H](N)C(=O)N[C@@H](Cc2ccc(N)cc2)C(=O)N1, which IC50 [5] is on record?
**A.** 75 µM

**Q.** Which MIC [7] does the source give for NC(N)=NCCC[C@@H]1COc2ccc(NC(=O)c3ccc4nc(O)c(O)nc4c3)cc2C(=O)NC[C@H](N)C(=O)N[C@H](Cc2ccccc2)C(=O)N1 here?
**A.** 50 µM (≈ 34.9 µg/mL)

**Q.** And the MIC [8]?
**A.** 100 µM (≈ 69.9 µg/mL)

**Q.** What about the MIC [9] of the same compound?
**A.** 100 µM (≈ 69.9 µg/mL)

**Q.** And the MIC [10]?
**A.** 100 µM (≈ 69.9 µg/mL)

**Q.** And the IC50 [5]?
**A.** 12 µM

**Q.** With NC(N)=NCCC[C@H]1COc2ccc(NC(=O)c3cc4nc(O)c(O)nc4cc3[N+](=O)[O-])cc2C(=O)NC[C@@H](N)C(=O)N[C@@H](Cc2ccc(N)cc2)C(=O)N1 as the compound, how does the IC50 [5] read?
**A.** > 100 µM

**Q.** With NC(N)=NCCC[C@@H]1COc2ccc(NC(=O)c3ccc4nc(O)c(O)nc4c3)cc2C(=O)NC[C@H](N)C(=O)N[C@H](Cc2ccc(N)cc2)C(=O)N1 as the compound, how does the MIC [1] read?
**A.** > 100 µM

**Q.** What about the MIC [2] of the same compound?
**A.** 25 µM (≈ 17.8 µg/mL)

**Q.** And the MIC [3]?
**A.** > 100 µM

**Q.** And the IC50 [4]?
**A.** 25 µM

**Q.** What about the IC50 [5] of the same compound?
**A.** 17 µM

**Q.** What about the MIC [6] of the same compound?
**A.** > 100 µM

**Q.** Which IC50 [5] does the source give for NC(N)=NCCC[C@@H]1COc2ccc(NC(=O)c3ccc4nc(O)c(O)nc4c3)cc2C(=O)NC[C@@H](N)C(=O)N[C@H](Cc2cccnc2)C(=O)N1 here?
**A.** 20 µM

**Q.** Which MIC [1] does the source give for NC(N)=NCCC[C@@H]1COc2ccc(NC(=O)c3ccc4nc(O)c(O)nc4c3)cc2C(=O)NC[C@H](N)C(=O)N[C@H](Cc2ccc(O)cc2)C(=O)N1 here?
**A.** > 100 µM

**Q.** And the MIC [2]?
**A.** 25 µM (≈ 17.9 µg/mL)

**Q.** And the MIC [3]?
**A.** > 100 µM

**Q.** What about the IC50 [4] of the same compound?
**A.** 35 µM

**Q.** And the IC50 [5]?
**A.** 15 µM

**Q.** And the MIC [6]?
**A.** > 100 µM

**Q.** Which IC50 [5] does the source give for NC(N)=NCCC[C@H]1COc2ccc(NC(=O)c3ccc4nc(O)c(O)nc4c3)cc2C(=O)NC[C@@H](N)C(=O)N[C@@H](Cc2cccnc2)C(=O)N1 here?
**A.** 50 µM

**Q.** For NC(N)=NCCC[C@H]1COc2ccc(NS(=O)(=O)c3ccc4nc(O)c(O)nc4c3)cc2C(=O)NC[C@@H](N)C(=O)N[C@@H](Cc2ccc(N)cc2)C(=O)N1, which IC50 [5] is on record?
**A.** 62 µM

**Q.** Which IC50 [5] does the source give for NC(N)=NCCC[C@H]1COc2ccc(NC(=O)c3ccc4ccccc4c3)cc2C(=O)NC[C@@H](N)C(=O)N[C@@H](Cc2ccc(N)cc2)C(=O)N1 here?
**A.** > 100 µM

**Q.** With NC(N)=NCCC[C@H]1COc2ccc(NC(=O)CCCCCNC(=O)c3ccc4nc(O)c(O)nc4c3)cc2C(=O)NC[C@@H](N)C(=O)N[C@@H](Cc2ccc(N)cc2)C(=O)N1 as the compound, how does the IC50 [5] read?
**A.** 33 µM

**Q.** Which IC50 [5] does the source give for NC(N)=NCCC[C@H]1COc2ccc(NC(=O)c3ccc4ccccc4n3)cc2C(=O)NC[C@@H](N)C(=O)N[C@@H](Cc2ccc(N)cc2)C(=O)N1 here?
**A.** > 100 µM

**Q.** For NC(N)=NCCC[C@H]1COc2ccc(NC(=O)CNC(=O)c3ccc4nc(O)c(O)nc4c3)cc2C(=O)NC[C@@H](N)C(=O)N[C@@H](Cc2ccc(N)cc2)C(=O)N1, which IC50 [5] is on record?
**A.** 50 µM

**Q.** With NC(N)=NCCC[C@H]1COc2ccc(NC(=O)c3ccc4nc(O)c(O)nc4c3)cc2C(=O)NC[C@@H](N)C(=O)N[C@@H](Cc2ccc(N)cc2)C(=O)N1 as the compound, how does the MIC [1] read?
**A.** > 100 µM

**Q.** And the MIC [3]?
**A.** > 100 µM

**Q.** And the MIC [11]?
**A.** 50 µM (≈ 35.7 µg/mL)

**Q.** And the IC50 [4]?
**A.** 13 µM

**Q.** What about the IC50 [5] of the same compound?
**A.** 16 µM

**Q.** What about the MIC [6] of the same compound?
**A.** > 100 µM

**Q.** With NC(N)=NCCC[C@H]1COc2ccc(NC(=O)c3ccc4cccnc4c3)cc2C(=O)NC[C@@H](N)C(=O)N[C@@H](Cc2ccc(N)cc2)C(=O)N1 as the compound, how does the IC50 [5] read?
**A.** > 100 µM

**Q.** For CN(CC(=O)Nc1ccc2c(c1)C(=O)NC[C@@H](N)C(=O)N[C@@H](Cc1ccc(N)cc1)C(=O)N[C@@H](CCCN=C(N)N)CO2)C(=O)c1ccc2nc(O)c(O)nc2c1, which IC50 [5] is on record?
**A.** > 100 µM

**Q.** Which results are given for NC(N)=NCCC[C@H]1COc2ccc(NC(=O)c3ccc4nc(O)c(O)nc4c3)cc2C(=O)NC[C@@H](N)C(=O)N[C@@H](Cc2ccc(O)cc2)C(=O)N1?
**A.** MIC [7]: 50 µM (≈ 35.7 µg/mL); MIC [1]: > 100 µM; MIC [3]: > 100 µM; IC50 [4]: 50 µM; IC50 [5]: 25 µM; MIC [6]: > 100 µM

**Q.** For Cc1nc2ccc(C(=O)Nc3ccc4c(c3)C(=O)NC[C@@H](N)C(=O)N[C@@H](Cc3ccc(N)cc3)C(=O)N[C@@H](CCCN=C(N)N)CO4)cc2nc1C, which IC50 [5] is on record?
**A.** > 100 µM

**Q.** With NC(N)=NCCC[C@H]1COc2ccc(NC(=O)CCNC(=O)c3ccc4nc(O)c(O)nc4c3)cc2C(=O)NC[C@@H](N)C(=O)N[C@@H](Cc2ccc(N)cc2)C(=O)N1 as the compound, how does the IC50 [5] read?
**A.** 3 µM

**Q.** Which IC50 [5] does the source give for Cn1c(=O)c(=O)n(C)c2cc(C(=O)Nc3ccc4c(c3)C(=O)NC[C@@H](N)C(=O)N[C@@H](Cc3ccc(N)cc3)C(=O)N[C@@H](CCCN=C(N)N)CO4)ccc21 here?
**A.** > 100 µM
